{"data": "Measurements from different studies", "KIT D816V": "Mast/stem cell growth factor receptor Kit (KIT, Homo sapiens, UniProt P10721, D816V)", "KIT V559D": "Mast/stem cell growth factor receptor Kit (KIT, Homo sapiens, UniProt P10721, V559D)", "KIT V559D/V654A": "Mast/stem cell growth factor receptor Kit (KIT, Homo sapiens, UniProt P10721, V559D/V654A)", "KIT": "Mast/stem cell growth factor receptor Kit (KIT, Homo sapiens, UniProt P10721)", "KIT autoinhibited": "Mast/stem cell growth factor receptor Kit, autoinhibited (KIT, Homo sapiens, UniProt P10721)", "KIT T670I/V559D": "Mast/stem cell growth factor receptor Kit (KIT, Homo sapiens, UniProt P10721, T670I/V559D)", "KIT L576P": "Mast/stem cell growth factor receptor Kit (KIT, Homo sapiens, UniProt P10721, L576P)", "note": "Lines come from different studies, so protocols differ."}
{"SMILES": "N[C@H]1CCN(c2nccc(-c3cnn4ncccc34)n2)C1", "target": "KIT D816V", "assay": "binding", "setting": "1 µM", "remaining binding [%]": 87}
{"SMILES": "CO[C@H]1CC[C@H](CNc2ccc(S(=O)(=O)NC(=O)c3ccc(N4CCN(CC5=C(c6ccc(Cl)cc6)CC(C)(C)CC5)CC4)cc3Oc3cnc4[nH]ccc4c3)cc2[N+](=O)[O-])CC1", "target": "KIT D816V", "assay": "cell-free assay, competition with immobilised ligand", "setting": "1 µM", "remaining binding [%]": 100}
{"SMILES": "O=C(NCCCN1CCOCC1)c1ccc(Nc2ncc(Cl)c(-c3ccc(Cl)s3)n2)cc1", "target": "KIT V559D", "assay": "binding, competition with immobilised ligand", "setting": "1 µM", "remaining binding [%]": 0.05}
{"SMILES": "Nc1ncc2c(n1)-c1c([nH]c3ccc(C#CC4CC4)cc13)CCCC2", "target": "KIT V559D/V654A", "assay": "binding, competition with immobilised ligand", "setting": "1 µM", "remaining binding [%]": 100}
{"SMILES": "O=C(c1ccc(Nc2nccc(-c3cc4ccccc4s3)n2)cc1)N1CCC(N2CCCC2)CC1", "target": "KIT D816V", "assay": "binding, competition with immobilised ligand", "setting": "1 µM", "remaining binding [%]": 15}
{"SMILES": "C[C@@H](c1ccc(-n2cnc3c(N)ncnc32)cc1)N1CCc2nn(C)c(Cc3ccccc3)c2C1=O", "target": "KIT", "assay": "binding, competition with immobilised ligand", "setting": "0.1 µM", "remaining binding [%]": 38}
{"SMILES": "Cc1cc(NC(=O)c2cccc(S(F)(F)(F)(F)F)c2)cc(-n2ccn3nc(-c4cccnc4)cc23)c1", "target": "KIT autoinhibited", "assay": "cell-free assay, competition with immobilised ligand", "setting": "1 µM", "remaining binding [%]": 70.3}
{"SMILES": "O=C(NCC1CCOCC1)c1n[nH]cc1NC(=O)c1c(F)cccc1F", "target": "KIT autoinhibited", "assay": "binding, competition with immobilised ligand", "setting": "1 µM", "remaining binding [%]": 100}
{"SMILES": "COc1ncc2cc3ccccc3nc2c1C#N", "target": "KIT D816V", "assay": "cell-free assay, competition with immobilised ligand", "setting": "5 µM", "remaining binding [%]": 95}
{"SMILES": "O=C(c1ccc(Nc2ncc(Cl)c(-c3cc4ccccc4s3)n2)cc1)N1CCC(N2CCCC2)CC1", "target": "KIT T670I/V559D", "assay": "binding, competition with immobilised ligand", "setting": "1 µM", "remaining binding [%]": 17}
{"SMILES": "CNC(=O)Nc1ccc2c(c1)CC[C@@]21OC(=O)N(CC(=O)N(Cc2ccc(F)cc2)[C@@H](C)C(F)(F)F)C1=O", "target": "KIT V559D/V654A", "assay": "cell-free assay, competition with immobilised ligand", "setting": "1 µM", "remaining binding [%]": 90}
{"SMILES": "CN1CCN(c2ccc(Nc3nccc(-c4cccc([N+](=O)[O-])c4)n3)cc2C(F)(F)F)CC1", "target": "KIT D816V", "assay": "binding", "setting": "10 µM", "remaining binding [%]": 1.1}
{"SMILES": "O=C(Nc1cccnn1)N1CCC(=Cc2cccc(Oc3ccc(C(F)(F)F)cn3)c2)CC1", "target": "KIT T670I/V559D", "assay": "cell-free assay, competition with immobilised ligand", "setting": "1 µM", "remaining binding [%]": 96}
{"SMILES": "Cc1cnc(Nc2ccc(C(=O)N3CCC(N4CCCC4)CC3)cc2)nc1-c1cc2ccccc2s1", "target": "KIT", "assay": "binding, competition with immobilised ligand", "setting": "1 µM", "remaining binding [%]": 4.5}
{"SMILES": "C[C@@H]1CCN(c2nccc(-c3cnn4ncccc34)n2)C1", "target": "KIT V559D/V654A", "assay": "binding", "setting": "1 µM", "remaining binding [%]": 79}
{"SMILES": "C=CC(=O)N1CCC(C(=O)NCC(=O)N2CCN(c3nc(-c4cnc(N)nc4C(F)F)nc(N4CCOCC4)n3)CC2)CC1", "target": "KIT autoinhibited", "assay": "binding, competition with immobilised ligand", "setting": "1 µM", "remaining binding [%]": 35}
{"SMILES": "Cc1cnn2ncc(-c3ccnc(N(C)C)n3)c2c1", "target": "KIT L576P", "assay": "binding", "setting": "1 µM", "remaining binding [%]": 100}
{"SMILES": "O=C(Nc1cccnn1)N1CC(C/C=C/c2cncc(Oc3ccc(C(F)(F)F)cn3)n2)C1", "target": "KIT V559D/V654A", "assay": "cell-free assay, competition with immobilised ligand", "setting": "1 µM", "remaining binding [%]": 100}
{"SMILES": "c1cnn2ncc(-c3ccnc(N4CCC45COC5)n3)c2c1", "target": "KIT autoinhibited", "assay": "binding", "setting": "1 µM", "remaining binding [%]": 56}
{"SMILES": "COc1cnc(Nc2cccc(S(N)(=O)=O)c2)nc1N1CCN(c2ccccc2)C(=O)C1", "target": "KIT", "assay": "binding, competition with immobilised ligand", "setting": "1 µM", "remaining binding [%]": 98}
{"SMILES": "F[C@@H]1CCN(c2nccc(-c3cnn4ncccc34)n2)C1", "target": "KIT L576P", "assay": "binding", "setting": "1 µM", "remaining binding [%]": 92}
{"SMILES": "COc1ccc2cc(OCC3(C(=O)O)CN(C(=O)c4ccc(F)cc4)C3)ccc2c1", "target": "KIT L576P", "assay": "cell-free assay, competition with immobilised ligand", "setting": "1 µM", "remaining binding [%]": 100}
{"SMILES": "CN(CCCC(F)(F)F)c1nccc(-c2cnn3ncccc23)n1", "target": "KIT V559D", "assay": "binding", "setting": "1 µM", "remaining binding [%]": 100}
{"SMILES": "COc1ccc2c(O[C@@H]3C[C@H]4C(=O)N[C@]5(C(=O)O)CC5/C=C\\CCCCC[C@H](NC(=O)OC5CCCC5)C(=O)N4C3)cc(-c3csc(NC(=O)C(C)C)n3)nc2c1C (stereo partly drawn)", "target": "KIT", "assay": "cell-free assay, competition with immobilised ligand", "setting": "1 µM", "remaining binding [%]": 100}
